Assay [1] concerns MDA-MB-231. Kind of assay: Cytotoxicity against human MDA-MB-231 cells after 48 hrs by Alamar blue assay. The class given is functional, cell-based. The following applies: MDA-MB-231, 48 h. The gist of the method:
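Cells were seeded at 5000 per well and grown for 24 h. Samples were then added from DMSO solution, with 0.1% DMSO as vehicle control. After 48 h incubation, viability was read from Alamar blue colour spectrophotometrically at 540 nm.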
Background: The colour change of resazurin is a common sign of viable cells or microbes.

Assay [2] relates to MDA-MB-231. Nature of the assay: Cell cycle arrest in human MDA-MB-231 cells assessed as increase of cells in sub-G0 phase after 24 hrs using annexin V/propidium iodide staining by flow cytometry. The class given is functional, cell-based. The procedure, abridged:
(§1)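 Cells cultured in RPMI 1640 with 10% heat-inactivated FCS, 37 °C, 5% CO2. After 24 h of growth, cells were treated with test samples dissolved in DMSO for a further 24 h. Cell cycle distribution was measured by FACS with annexin V/propidium iodide double staining. For DNA content, singlet events were gated and 10 000-20 000 events were acquired. Read-out: percentage of cells in S phase and in sub-G0 phase.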

Assay [3] has as its system MDA-MB-231. Nature of the assay: Cell cycle arrest in human MDA-MB-231 cells assessed as decrease in cells in S phase after 24 hrs using annexin V/propidium iodide staining by flow cytometry. It is filed as functional, cell-based. The procedure, abridged: as §1
For orientation: Flow cytometry measures light scatter and fluorescence of single cells or particles in a stream.

The test system of assay [4] is MDA-MB-231. Nature of the assay: Cell cycle arrest in human MDA-MB-231 cells assessed as decrease in cells in S phase at 30 ug/ml after 24 hrs using annexin V/propidium iodide staining by flow cytometry (reference value: 13%). On the set-up: scale not given: the % may be the effect or the level left. The class given is functional. The procedure, abridged: as §1
Assay [5] has as its system MDA-MB-231. Kind of assay: Induction of apoptosis in human MDA-MB-231 cells assessed as condensation of nucleus after 24 hrs using Hoechst 33342/propidium iodide staining […]. The class given is functional, cell-based.
Assay [6] deals with MDA-MB-231. Kind of assay: Induction of apoptosis in human MDA-MB-231 cells assessed as condensation of cytoplasm after 24 hrs using Hoechst 33342/propidium iodide staining by FACS analysis. The class given is functional, cell-based.
Assay [7] relates to MDA-MB-231. Kind of assay: Induction of apoptosis in human MDA-MB-231 cells assessed as chromatin condensation after 24 hrs using Hoechst 33342/propidium iodide staining […]. It is filed as functional, cell-based.
Assay [8] has as its system MDA-MB-231. Kind of assay: Induction of apoptosis in human MDA-MB-231 cells assessed as chromatin segregation after 24 hrs using Hoechst 33342/propidium iodide staining […]. It is filed as functional, cell-based.
Assay [9] concerns MDA-MB-231. Nature of the assay: Induction of apoptosis in human MDA-MB-231 cells assessed as loss of membrane […] at 1.2 to 30 ug/ml using Hoechst 33342/propidium iodide staining by FACS analysis. The settings on record: TDE = time-dependent effect. The class given is functional, cell-based.
For assay [10], the system named is MDA-MB-231. Nature of the assay: Induction of apoptosis in human MDA-MB-231 cells assessed as condensation of nucleus at 1.2 to 30 ug/ml using Hoechst 33342/propidium iodide staining […]. It is filed as functional, cell-based. The settings on record: TDE = time-dependent effect.
The subject of assay [11] is MDA-MB-231. Kind of assay: Induction of apoptosis in human MDA-MB-231 cells assessed as condensation of cytoplasm at 1.2 to 30 ug/ml […]. The class given is functional, cell-based. The following applies: TDE = time-dependent effect.
Assay [12] relates to MDA-MB-231. Nature of the assay: Induction of apoptosis in human MDA-MB-231 cells assessed as chromatin condensation at 1.2 to 30 ug/ml using Hoechst 33342/propidium iodide staining […]. The class given is functional, cell-based. The settings on record: TDE = time-dependent effect.
Assay [13] concerns MDA-MB-231. Kind of assay: Induction of apoptosis in human MDA-MB-231 cells assessed as chromatin segregation at 1.2 to 30 ug/ml using Hoechst 33342/propidium iodide staining […]. It is filed as functional, cell-based. The settings on record: TDE = time-dependent effect.
The subject of assay [14] is MDA-MB-231. Nature of the assay: Induction of apoptosis in human MDA-MB-231 cells assessed as loss of membrane […] after 24 hrs using Hoechst 33342/propidium iodide staining by FACS analysis. It is filed as functional, cell-based.

SMILES strings stand for the structures. The source made the active and inactive calls. No cut-off for these calls is given here.

Turning to `C=C1[C@@H](c2ccc(O)c(OC)c2)O[C@@H](c2ccc(O)c(OC)c2)[C@@]12CCC1=C(C2)[C@@H](c2ccc(O)c(OC)c2)O[C@@H]1c1ccc(O)c(OC)c1` [RAMONANIN D], in the assay on MDA-MB-231 [1], the concentration for half-maximal inhibition (IC50) (commonly the midpoint of a concentration-inhibition curve) was 18 µM.

As for `CC[C@@]1(O)C(=O)OCc2c1cc1n(c2=O)Cc2cc3ccccc3nc2-1`, the result in the assay with MDA-MB-231 [2] was Active. For the same compound, the Activity entry in the assay on MDA-MB-231 [3] was “Dose-dependent effect”.

In the assay on MDA-MB-231 [1], `C=C1[C@@H](c2ccc(O)c(OC)c2)O[C@@H](c2ccc(O)c(OC)c2)[C@@]12CCC1=C(C2)[C@H](c2ccc(O)c(OC)c2)O[C@@H]1c1ccc(O)c(OC)c1` [RAMONANIN C] displayed an IC50 of 18 µM.

With `C=C1[C@H](c2ccc(O)c(OC)c2)O[C@H](c2ccc(O)c(OC)c2)[C@@]12CCC1=C(C2)[C@@H](c2ccc(O)c(OC)c2)O[C@H]1c1ccc(O)c(OC)c1` [RAMONANIN B], in the assay on MDA-MB-231 [1], the IC50 was found to be 18 µM. The result in the assay on MDA-MB-231 [2] was Active. The Activity entry with MDA-MB-231 [3] is “Dose-dependent effect”; in the assay with MDA-MB-231 [4] it was less than 4%.

In the case of `C=C1[C@@H](c2ccc(O)c(OC)c2)O[C@@H](c2ccc(O)c(OC)c2)[C@@]12CCC1=C(C2)[C@@H](c2ccc(O)c(OC)c2)O[C@H]1c1ccc(O)c(OC)c1` [RAMONANIN A], the Activity result with MDA-MB-231 [5] was “Dose-dependent effect”; in the assay on MDA-MB-231 [6] it was “Dose-dependent effect”; with MDA-MB-231 [7], “Dose-dependent effect”; with MDA-MB-231 [8], “Dose-dependent effect”; in the assay on MDA-MB-231 [3] it was “Dose-dependent effect”; in the assay with MDA-MB-231 [4], less than 4%. Besides, the Activity result was “tde” with MDA-MB-231 [9]; “tde” in the assay on MDA-MB-231 [10]; “tde” with MDA-MB-231 [11]; “tde” with MDA-MB-231 [12]; “tde” in the assay on MDA-MB-231 [13]; “Dose-dependent effect” in the assay with MDA-MB-231 [14]. Besides, the IC50 in the assay on MDA-MB-231 [1] was 18 µM. Besides, the outcome in the assay with MDA-MB-231 [2] was Active.
